Measured values from ChEMBL document CHEMBL2010803, “Novel NSAID 1-acyl-4-cycloalkyl/arylsemicarbazides and 1-acyl-5-benzyloxy/hydroxy carbamoylcarbazides as potential anticancer agents and antioxidants” (Eur J Med Chem, 2012).
The source made the active and inactive calls. The rule behind the calls is not given here.

Key:
[1] = tested on: Respiratory syncytial virus; test: Antiviral activity against RSV infected in human cervix carcinoma cells assessed as inhibition of virus-induced cytopathic effect at 0.32 to 100 uM; assay type: functional, organism-based
In short: (§1)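 Confluent cell cultures were infected with 100 CCID50 of virus in the presence of test compound at 100, 40, 8, 1.6 and 0.32 μM. Cytopathic effect was scored once it was complete in untreated infected controls.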

Coxsackievirus B4 [2] = test: Antiviral activity against Coxsackievirus B4 infected in human cervix carcinoma cells assessed as inhibition of virus-induced cytopathic effect at 0.32 to 100 uM; assay type: functional, organism-based; in short: as §1
L1210 [3] = test: Cytostatic activity against mouse L1210 cells after 2 days by coulter counter analysis; assay type: functional, cell-based; conditions: L1210, 48 h
In short: (§2)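 300,000–500,000 cells/ml mixed 1:1 with compound dilutions and incubated at 37 °C for 2 days (L1210) or 3 days (CEM, HeLa). Cell number counted with a Coulter counter; HeLa trypsinized before counting.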

CCRF-CEM = test: Cytostatic activity against human CEM cells after 3 days by coulter counter analysis; assay type: functional, cell-based; conditions: 72 h; in short: as §2
HCT-116 = test: Cytostatic activity against human HCT116 cells after 72 hrs by MTT assay; assay type: functional, cell-based; conditions: HCT-116, 72 h
In short: (§3)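 Monolayers in DMEM with 10% FBS, 2 mM L-glutamine and penicillin/streptomycin, 37 °C, 5% CO2. Seeded at 1–3 × 10^4 cells/ml, then compound added in tenfold dilutions (10⁻⁸–10⁻⁴ M) for 72 h. MTT read at 570 nm; percent growth taken against time-zero and untreated controls. IC50 by linear regression; quadruplicate, at least two experiments.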

MCF7 [4] = test: Cytostatic activity against human MCF7 cells after 72 hrs by MTT assay; assay type: functional, cell-based; conditions: MCF7, 72 h; in short: as §3
NCI-H460 [5] = test: Cytostatic activity against human NCI-H460 cells after 72 hrs by MTT assay; assay type: functional, cell-based; conditions: NCI-H460, 72 h; in short: as §3
HaCaT [6] = test: Cytostatic activity against human HaCaT cells after 72 hrs by MTT assay; assay type: ADME, cell-based; in short: as §3
Human alphaherpesvirus 1 = test: Antiviral activity against HSV1 KOS infected in human lung fibroblast assessed as inhibition of virus-induced cytopathic effect at 0.32 to 100 uM; assay type: functional, organism-based; in short: as §1
Human alphaherpesvirus 2 = test: Antiviral activity against HSV2 G infected in human lung fibroblast assessed as inhibition of virus-induced cytopathic effect at 0.32 to 100 uM; assay type: functional, organism-based; conditions: strain G; in short: as §1
Vaccinia virus = test: Antiviral activity against Vaccinia virus infected in human lung fibroblast assessed as inhibition of virus-induced cytopathic effect at 0.32 to 100 uM; assay type: functional, organism-based; conditions: Orthopoxvirus vaccinia
[7] = tested on: Vesicular stomatitis virus; test: Antiviral activity against VSV infected in human lung fibroblast assessed as inhibition of virus-induced cytopathic effect at 0.32 to 100 uM; assay type: functional, organism-based
Human respirovirus 3 = test: Antiviral activity against Parainfluenza virus 3 infected in african green monkey Vero cells assessed as inhibition of virus-induced cytopathic effect at 0.32 to 100 uM; assay type: functional, organism-based; in short: as §1
[8] = tested on: Mammalian orthoreovirus 1; test: Antiviral activity against Reovirus-1 infected in african green monkey Vero cells assessed as inhibition of virus-induced cytopathic effect at 0.32 to 100 uM; assay type: functional, organism-based; in short: as §1
Sindbis virus = test: Antiviral activity against Sindbis virus infected in african green monkey Vero cells assessed as inhibition of virus-induced cytopathic effect at 0.32 to 100 uM; assay type: functional, organism-based; in short: as §1
Coxsackievirus B4 [9] = test: Antiviral activity against Coxsackievirus B4 infected in african green monkey Vero cells assessed as inhibition of virus-induced cytopathic effect at 0.32 to 100 uM; assay type: functional, organism-based; in short: as §1
Punta Toro virus = test: Antiviral activity against Punta Toro virus infected in african green monkey Vero cells assessed as inhibition of virus-induced cytopathic effect at 0.32 to 100 uM; assay type: functional, organism-based; in short: as §1
[10] = tested on: Vesicular stomatitis virus; test: Antiviral activity against Vesicular stomatitis virus infected in human cervix carcinoma cells assessed as inhibition of virus-induced cytopathic effect at 0.32 to 100 uM; assay type: functional, organism-based
In short: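 Confluent human cervix carcinoma (HeLa) cultures received 100 CCID50 of VSV together with the compound at 100, 40, 8, 1.6 or 0.32 μM. Cytopathicity was read at the point of full CPE in infected, untreated control wells.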

Felid alphaherpesvirus 1 = test: Antiviral activity against Feline herpesvirus infected in feline CRFK cells assessed as inhibition of virus-induced cytopathic effect at 0.32 to 100 uM; assay type: functional, organism-based; in short: as §1
Feline coronavirus = test: Antiviral activity against Feline coronavirus infected in feline CRFK cells assessed as inhibition of virus-induced cytopathic effect at 0.32 to 100 uM; assay type: functional, organism-based; in short: as §1
Influenza A virus [11] = test: Antiviral activity against Influenza A virus H1N1 infected in MDCK cells assessed as inhibition of virus-induced cytopathic effect at 0.32 to 100 uM; assay type: functional, organism-based
In short: (§4)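 Confluent MDCK monolayers were infected in the presence of the compound at 100, 40, 8, 1.6 and 0.32 μM. Viral cytopathicity was scored once it was complete in untreated infected control cultures.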

Influenza A virus [12] = test: Antiviral activity against Influenza A virus H3N2 infected in MDCK cells assessed as inhibition of virus-induced cytopathic effect at 0.32 to 100 uM; assay type: functional, organism-based; in short: as §4
Influenza B virus = test: Antiviral activity against Influenza B virus infected in MDCK cells assessed as inhibition of virus-induced cytopathic effect at 0.32 to 100 uM; assay type: functional, organism-based; in short: as §4
[13] = tested on: Human immunodeficiency virus 1; test: Antiviral activity against HIV1 3B infected in human CEM cells assessed as inhibition of virus-induced CEM giant cell formation at 0.32 to 100 uM after 4 days; assay type: functional, organism-based; conditions: CCRF-CEM
In short: (§5)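 CEM cells (~3 × 10^5 cells/cm³) exposed to 100 CCID50/ml of virus and seeded into wells holding compound dilutions. Incubated 4 days at 37 °C, then giant cell formation examined microscopically.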

[14] = tested on: Human immunodeficiency virus 2; test: Antiviral activity against HIV2 ROD infected in human CEM cells assessed as inhibition of virus-induced CEM giant cell formation at 0.32 to 100 uM after 4 days; assay type: functional, organism-based; conditions: ISOLATE ROD, CCRF-CEM; in short: as §5
[15] = tested on: Radical scavenging activity; test: Antioxidant activity assessed as DPPH free radical scavenging activity at 100 uM after 20 mins by spectrophotometric analysis; assay type: functional
In short: (§6)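 0.05 mM DPPH in absolute ethanol mixed with an equal volume of compound in DMSO (final 100 μM). Shaken and left 20 or 60 min, then absorbance read at 517 nm and percent activity calculated. Three replicates, averaged.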

[16] = tested on: Radical scavenging activity; test: Antioxidant activity assessed as DPPH free radical scavenging activity at 100 uM after 60 mins by spectrophotometric analysis; assay type: functional; in short: as §6
[17] = Antioxidant activity assessed as inhibition of AAPH-induced linoleic acid lipid peroxidation by measuring conjugated diene hydroperoxide level; assay type: functional; design: concentration or dose not given beside the values; conditions: dose or concentration not given here
In short: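 Linoleic acid sodium salt (10 μL of 16 mM) in 0.05 M phosphate buffer pH 7.4 at 37 °C. Oxidation started under air with 50 μL of 40 mM AAPH. Conjugated diene hydroperoxide formation followed as absorbance rise at 234 nm; control contains the same DMSO level. At least triplicate.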

Glycine max = test: Inhibition of soybean LOX assessed as conversion of sodium linoleate to 13- hydroperoxylinoleic acid at 100 uM
[18] = Inhibition of soybean LOX assessed as conversion of sodium linoleate to 13- hydroperoxylinoleic acid; design: species or system Glycine max
HeLa [19] = test: Cytostatic activity against human HeLa cells after 3 days by coulter counter analysis; assay type: functional, cell-based; conditions: 72 h; in short: as §2
L1210 [20] = test: Selectivity ratio of IC50 for human HaCaT cells to IC50 for mouse L1210 cells
HaCaT [21] = test: Selectivity ratio of IC50 for human HaCaT cells to IC50 for human CEM cells
HeLa [22] = test: Selectivity ratio of IC50 for human HaCaT cells to IC50 for human HeLa cells
HaCaT [23] = test: Selectivity ratio of IC50 for human HaCaT cells to IC50 for human HCT116 cells
NCI-H460 [24] = test: Selectivity ratio of IC50 for human HaCaT cells to IC50 for human NCI-H460 cells
MCF7 [25] = test: Selectivity ratio of IC50 for human HaCaT cells to IC50 for human MCF7 cells

| Structure (SMILES) | inhibition [1] | inhibition (Coxsackievirus B4 [2]) | IC50 (L1210 [3]) [µM] | IC50 (CCRF-CEM) [µM] | IC50 (HCT-116) [µM] | IC50 (MCF7 [4]) [µM] | IC50 (NCI-H460 [5]) [µM] | IC50 (HaCaT [6]) [µM] | inhibition (Human alphaherpesvirus 1) | inhibition (Human alphaherpesvirus 2) | inhibition (Vaccinia virus) | inhibition [7] | inhibition (Human respirovirus 3) | inhibition [8] | inhibition (Sindbis virus) | inhibition (Coxsackievirus B4 [9]) | inhibition (Punta Toro virus) | inhibition [10] | inhibition (Felid alphaherpesvirus 1) | inhibition (Feline coronavirus) | other results |
| --- | --- | --- | --- | --- | --- | --- | --- | --- | --- | --- | --- | --- | --- | --- | --- | --- | --- | --- | --- | --- | --- |
| CC(C(=O)NNC(=O)NCc1ccccc1)c1cccc(Oc2ccccc2)c1 (centres undefined) | inactive | inactive | 63 | 72 | 27 | 17 | 19 | 46 | inactive | inactive | inactive | inactive | inactive | inactive | inactive | inactive | inactive | inactive | inactive | inactive | inhibition (Influenza A virus [11]): inactive; inhibition (Influenza A virus [12]): inactive; inhibition (Influenza B virus): inactive; inhibition [13]: inactive; inhibition [14]: inactive; Activity [15]: 22%; Activity [16]: 24%; inhibition [17]: 11%; inhibition (Glycine max): 68%; IC50 [18]: 75 µM |
| CC(C(=O)NNC(=O)NC(c1ccccc1)c1ccccc1)c1cccc(Oc2ccccc2)c1 (centres undefined) | inactive | inactive | 15 | 11 | 5 | 7 | 3 | 10 | inactive | inactive | inactive | inactive | inactive | inactive | inactive | inactive | inactive | inactive | inactive | inactive | IC50 (HeLa [19]): 5.7 µM; inhibition (Influenza A virus [11]): inactive; inhibition (Influenza A virus [12]): inactive; inhibition (Influenza B virus): inactive; inhibition [13]: inactive; inhibition [14]: inactive; Activity [15]: 2%; Activity [16]: 4%; inhibition [17]: 99%; inhibition (Glycine max): 81%; IC50 [18]: 60 µM; Ratio IC50 (L1210 [20]): 2; Ratio IC50 (HaCaT [21]): 2; Ratio IC50 (HeLa [22]): 2; Ratio IC50 (HaCaT [23]): 2; Ratio IC50 (NCI-H460 [24]): 2; Ratio IC50 (MCF7 [25]): 2 |
| CC(C(=O)NNC(=O)NC(c1ccccc1)c1ccccc1)c1cccc(Cc2ccccc2)c1 (centres undefined) | inactive | inactive | 19 | 15 | 8 | 5 | 4 | 11 | inactive | inactive | inactive | inactive | inactive | inactive | inactive | inactive | inactive | inactive | inactive | inactive | IC50 (HeLa [19]): 5 µM; inhibition (Influenza A virus [11]): inactive; inhibition (Influenza A virus [12]): inactive; inhibition (Influenza B virus): inactive; inhibition [13]: inactive; inhibition [14]: inactive; Activity [15]: 4%; Activity [16]: 9%; inhibition [17]: 88%; inhibition (Glycine max): 96%; IC50 [18]: 51.5 µM; Ratio IC50 (L1210 [20]): 2; Ratio IC50 (HaCaT [21]): 2; Ratio IC50 (HeLa [22]): 2; Ratio IC50 (HaCaT [23]): 2; Ratio IC50 (NCI-H460 [24]): 2; Ratio IC50 (MCF7 [25]): 2 |
